Series [1] concerns the target Carbonic anhydrase 1 (Homo sapiens, UniProt P00915). Briefly: Inhibition of human CA1 after 15 mins by stopped-flow CO2 hydration assay.
Series [2] deals with Carbonic anhydrase 9 (Homo sapiens, UniProt Q16790). The series can be described thus: Inhibition of human CA9 after 15 mins by stopped-flow CO2 hydration assay.
Series [3] concerns the target Carbonic anhydrase 2 (Homo sapiens, UniProt P00918). The series can be described thus: Inhibition of human CA2 after 15 mins by stopped-flow CO2 hydration assay.
Series [4] has as its target Carbonic anhydrase 12 (Homo sapiens, UniProt O43570). Briefly: Inhibition of human CA12 after 15 mins by stopped-flow CO2 hydration assay.
A short description of series [5]: Solubility of the compounds at 300 uM. In kind it is physicochemical.
Series [6] deals with HT-29. Briefly: Antiproliferative activity against human HT-29 cells at 30 to 100 uM after 16 hrs under normoxic conditions by MTT assay. Type of series: functional, cell-based. A digest of the protocol: (§1)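 HT-29 colon cancer cells in DMEM high glucose with 20% FBS were seeded at 1·10^4/well. After 24 h they were exposed to 0–300 μM compound for 16, 48 or 72 h in air (20% O2, 5% CO2, 37 °C). MTT (1 mg/ml) was added for 30 min, formazan dissolved in DMSO and read at 550 nm. Viability is relative to untreated control (100%). Quadruplicates on ≥3 cell batches, mean ± SEM.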

Series [7] deals with HT-29. The series can be described thus: Antiproliferative activity against human HT-29 cells at 30 to 100 uM after 48 hrs under normoxic conditions by MTT assay. In kind it is functional, cell-based. A digest of the protocol: as §1
Series [8] concerns HT-29. The series can be described thus: Antiproliferative activity against human HT-29 cells at 30 to 300 uM after 48 hrs under normoxic conditions by MTT assay. Type of series: functional, cell-based. A digest of the protocol:
as §1

Series [9] deals with HT-29. Briefly: Antiproliferative activity against human HT-29 cells after 16 hrs under normoxic conditions by MTT assay. Type of series: functional, cell-based. A digest of the protocol: as §1
Series [10] has as its system HT-29. Briefly: Antiproliferative activity against human HT-29 cells at 30 to 300 uM after 48 hrs under hypoxic conditions by MTT assay. Type of series: functional, cell-based. A digest of the protocol:
(§2)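 Hypoxic workstation at 0.1% O2, 5% CO2 and residual N2. HT-29 cells (DMEM high glucose, 20% FBS; 1·10^4/well) were treated 24 h post-plating with 0–300 μM compound for 16, 48 or 72 h. Viability was measured by MTT reduction (1 mg/ml, 30 min, 37 °C; DMSO-dissolved formazan, A550) and expressed as % of untreated control. Quadruplicates, ≥3 batches, mean ± SEM.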

Series [11] deals with HT-29. The series can be described thus: Antiproliferative activity against human HT-29 cells at 30 to 300 uM after 72 hrs under hypoxic conditions by MTT assay. In kind it is functional, cell-based. An outline of the steps: as §2
For series [12], the system named is HT-29. The series can be described thus: Antiproliferative activity against human HT-29 cells at 30 to 300 uM after 16 hrs under normoxic conditions by MTT assay. Type of series: functional, cell-based. An outline of the steps:
as §1

Each structure is given as a SMILES string. The source made the active and inactive calls. No cut-off for these calls is given here.

Chain of Carbonic anhydrase 1 (P00915 whole entry): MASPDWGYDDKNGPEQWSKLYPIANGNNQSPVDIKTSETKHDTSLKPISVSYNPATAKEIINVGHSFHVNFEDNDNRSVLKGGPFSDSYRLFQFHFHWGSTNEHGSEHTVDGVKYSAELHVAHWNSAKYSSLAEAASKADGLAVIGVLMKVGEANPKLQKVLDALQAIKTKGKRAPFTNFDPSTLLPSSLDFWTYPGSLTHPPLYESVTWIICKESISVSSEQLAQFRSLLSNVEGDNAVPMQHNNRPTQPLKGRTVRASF
Chain of Carbonic anhydrase 12 (O43570 whole entry): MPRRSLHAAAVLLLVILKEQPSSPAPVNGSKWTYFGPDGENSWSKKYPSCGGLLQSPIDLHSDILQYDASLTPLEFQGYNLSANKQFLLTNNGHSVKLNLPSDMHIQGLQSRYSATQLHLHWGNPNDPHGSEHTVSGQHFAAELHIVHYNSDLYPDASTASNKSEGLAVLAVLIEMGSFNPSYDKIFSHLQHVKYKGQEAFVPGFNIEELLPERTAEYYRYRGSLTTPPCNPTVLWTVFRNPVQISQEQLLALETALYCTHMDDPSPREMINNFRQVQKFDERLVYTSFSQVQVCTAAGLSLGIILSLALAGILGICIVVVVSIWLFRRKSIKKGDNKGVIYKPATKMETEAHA

On to `CC(=O)Nc1ccc2oc(=O)c3c(C)nn(-c4ccccc4)c3c2c1`, for which the Ki is above 10000 nM in series [1], 26.8 nM in series [2], above 10000 nM in series [3] and 646 nM in series [4].

In the case of `CCOc1c(C(C)=O)c(=O)oc2ccc(Br)cc12`, the Ki was above 10000 nM in series [1], 46.4 nM in [2], above 10000 nM in series [3] and 737 nM in series [4].

`Cc1ccc(-n2nc(C)c3c(=O)oc4ccccc4c32)cc1`: the inhibition constant Ki in series [1], in series [3] and in series [4] was above 10000 nM throughout. In addition, in [5], the solubility entry is reported as “Insoluble”. The result in [6] and in [7] was Active.

On to `Cc1nn(-c2ccccc2C(=O)O)c2c1c(=O)oc1ccccc12`, for which the inhibition constant Ki was above 10000 nM in series [1], 76.8 nM in series [2], above 10000 nM in series [3] and 27.3 nM in series [4].

Turning to `O=c1oc2ccccc2c2nn(Cc3ccccc3)c(Cc3ccccc3)c12`, the Ki in [1] is above 10000 nM; in [2], 290 nM; in series [3], above 10000 nM; in series [4] it was 672 nM.

Regarding `Cn1nc(Cc2ccccc2)c2c(=O)oc3ccccc3c21`, the Ki is above 10000 nM in series [1], 19.7 nM in [2], above 10000 nM in series [3] and 343 nM in series [4].

Regarding `O=c1oc2ccccc2c2c1c(Cc1ccccc1)nn2Cc1ccccc1`, the Ki in [1] was above 10000 nM; in series [2], 31.5 nM; in series [3], above 10000 nM; in series [4], 819 nM.

As to `Cc1nn(-c2ccccc2)c2c1c(=O)oc1ccc(NC(=O)Nc3ccccc3)cc12`, the inhibition constant (Ki) in [1] is above 10000 nM; in [2], 77.9 nM; in series [3], above 10000 nM; in [4], 583 nM.

For `Cc1c2c(=O)oc3ccccc3c2nn1-c1ccccc1`, the Ki is above 10000 nM in series [1], 38.1 nM in series [2], above 10000 nM in [3] and 593 nM in series [4].

As for `Cc1nn(Cc2ccccc2)c2c1c(=O)oc1ccccc12`, the Ki in series [1] is above 10000 nM; in series [2], 371 nM; in series [3], above 10000 nM; in series [4], 732 nM.

In the case of `CNc1ccc2oc(=O)c3c(C)nn(-c4ccccc4)c3c2c1`, the Ki in [1] is above 10000 nM; in [2], 51.3 nM; in series [3], above 10000 nM; in [4], 737 nM.

On to `Cc1nn(-c2ccccc2)c2c1c(=O)oc1ccccc12`, for which the Ki in series [1] was above 10000 nM; in series [2], 9.6 nM; in [3] it was above 10000 nM; in [4] it was 5.8 nM. Besides, the outcome in series [8] and in [10] was Active. Moreover, the Activity result in series [9] is “Dose-dependent effect”.

Take `CC(=O)c1c(O)c2cc([N+](=O)[O-])ccc2oc1=O`: the Ki in series [1] was above 10000 nM; in [2], 44.2 nM; in series [3], above 10000 nM; in series [4] it was 357 nM.

With `Cc1nn(-c2ccccc2)c2c1c(=O)oc1ccc(N(C)C)cc12`, the Ki in series [1] is above 10000 nM; in [2] it was 59.4 nM; in series [3], above 10000 nM; in series [4], 360 nM.

Regarding `CC(=O)c1cc2cc([N+](=O)[O-])c(Cl)cc2oc1=O`, the Ki in series [1] is above 10000 nM; in series [2], 561 nM; in [3] it was above 10000 nM; in series [4] it was 6400 nM.

Take `Cc1nn(-c2ccccc2)c2c1c(=O)oc1ccc([N+](=O)[O-])cc12`: the Ki in series [1] is above 10000 nM; in [2], 27.1 nM; in [3], above 10000 nM; in series [4], above 10000 nM. The outcome in series [8] and in [10] was Active. Moreover, in series [9], the Activity entry is “Dose-dependent effect”.

For the compound `Cc1cc2nn(-c3ccccc3)c(C)c2c(=O)o1`, the Ki was above 10000 nM in series [1], 41.4 nM in series [2], above 10000 nM in [3] and above 10000 nM in series [4]. The result in series [8], in series [11] and in series [10] was Active. Besides, the Activity entry in series [9] is “Dose-dependent effect”.

For `Cc1nn(-c2ccc(C(=O)O)cc2)c2c1c(=O)oc1ccccc12`, the Ki was above 10000 nM in series [1], 1960 nM in [2], above 10000 nM in series [3] and 24.7 nM in [4].

Turning to `Cc1c2c(=O)oc3ccc(Br)cc3c2nn1-c1ccccc1`, the Ki in [1] is above 10000 nM; in [2], 25.2 nM; in [3] it was above 10000 nM; in series [4], above 10000 nM.

As to `Cc1c2c(=O)oc3ccc([N+](=O)[O-])cc3c2nn1-c1ccccc1`, the Ki in series [1] is above 10000 nM; in series [2], 35.8 nM; in series [3], above 10000 nM; in [4], 360 nM.

As to `O=c1oc2ccccc2c2nn(-c3ccccc3)cc12`, the Ki was above 10000 nM in series [1], 37.6 nM in series [2], above 10000 nM in series [3] and above 10000 nM in [4].

In the case of `COc1c(C(C)=O)c(=O)oc2ccc(Br)cc12`, the Ki in series [1] was above 10000 nM; in series [2], 90.7 nM; in series [3] it was above 10000 nM; in series [4], 706 nM.

For the compound `CC(=O)c1c(O)c2ccccc2oc1=O`, the Ki was above 10000 nM in [1], 35.9 nM in series [2], above 10000 nM in series [3] and 453 nM in series [4].

As to `Cn1nc2c(c1Cc1ccccc1)c(=O)oc1ccccc12`, the Ki in [1] is above 10000 nM; in series [2], 555 nM; in series [3], above 10000 nM; in series [4], 33.3 nM.

Take `CC(=O)c1cc2ccc(Cl)cc2oc1=O`: the Ki was above 10000 nM in [1], 809 nM in series [2], above 10000 nM in series [3] and 4530 nM in [4].

In the case of `CC(=O)c1cc2ccccc2oc1=O` [3-ACETYLCOUMARIN], the Ki was above 10000 nM in series [1], 152 nM in series [2], above 10000 nM in series [3] and 7.8 nM in series [4].

With `Cc1nn(-c2ccccc2)c2c1c(=O)oc1ccc(N)cc12`, the Ki in series [1] was above 10000 nM; in [2], 34.5 nM; in [3], above 10000 nM; in series [4] it was above 10000 nM. The outcome in series [8], in series [12], in series [11] and in series [10] was Active.

In the case of `Cc1nn(-c2ccccc2)c2c1c(=O)oc1ccc(Br)cc12`, the inhibition constant Ki in series [1] was above 10000 nM; in series [2], 8.5 nM; in series [3], above 10000 nM; in [4], 7.1 nM.

As to `Cc1cc2c(c(C)nn2-c2ccccc2)c(=O)o1`, the Ki was above 10000 nM in series [1], 26.6 nM in [2], above 10000 nM in series [3] and 518 nM in series [4].

`Cc1nn(-c2ccccc2)c2c1c(=O)oc1cc(Cl)ccc12`: the Ki in series [1] is above 10000 nM; in [2], 57.9 nM; in series [3], above 10000 nM; in series [4], 819 nM.

Turning to `Cc1nn(-c2ccccc2)c2c1c(=O)oc1cc(Cl)c([N+](=O)[O-])cc12`, the Ki in series [1] was above 10000 nM; in series [2], 801 nM; in [3] it was above 10000 nM; in series [4] it was 6060 nM.

On to `Cc1nn(-c2ccccc2)c2c1c(=O)oc1ccc(NCc3ccccc3)cc12`, for which the Ki was above 10000 nM in series [1], 37.8 nM in [2], above 10000 nM in [3] and 360 nM in series [4].

On to `COc1ccc(-n2nc(C)c3c(=O)oc4ccccc4c32)cc1`, for which the Ki in series [1] is above 10000 nM; in [2], 40.2 nM; in series [3] it was above 10000 nM; in series [4], above 10000 nM.

For the compound `COc1c(C(C)=O)c(=O)oc2ccccc12`, the Ki in series [1] is above 10000 nM; in series [2], 28.4 nM; in series [3], above 10000 nM; in series [4], 674 nM.

`Cc1nn(-c2ccc(Cl)cc2)c2c1c(=O)oc1ccccc12`: the Ki in [1] was above 10000 nM; in series [2], 403 nM; in [3] it was above 10000 nM; in series [4] it was above 10000 nM.

As for `CC(=O)c1cc2cc([N+](=O)[O-])ccc2oc1=O`, the Ki in series [1] was above 10000 nM; in series [2], 44.9 nM; in [3] it was above 10000 nM; in series [4], 695 nM.
